Measured values taken from ChEMBL document CHEMBL1147926, “Synthetic chalcones, flavanones, and flavones as antitumoral agents: biological evaluation and structure-activity relationships” (Bioorg Med Chem, 2007).
pIC50: −log10 of the molar value.

Tests used:
HT-29 [1] = test: Cytotoxicity against human HT29 cells ATCC HTB38 in aerobic condition assessed as survival at 100 uM by sulforhodamine assay; format: functional; conditions: read-out: Activity
Method in brief: (§1)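 Cells kept in RPMI with L-glutamine, penicillin/streptomycin, non-essential amino acids (1% each) and 10% FBS, 37 °C, 5% CO2, 48 h; compound added from 1 mM stock in 10% DMSO to final 100 µM, 24 h exposure. TCA fixation 1 h at 4 °C, sulforhodamine B staining, Tris pH 10.0, A540. Survival = (T/C)×100 versus solvent control; duplicates, two repetitions averaged.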

TK-10 [2] = test: Cytotoxicity against human TK10 cells in aerobic condition assessed as survival at 100 uM by sulforhodamine assay; format: functional; conditions: read-out: Activity; method in brief: as §1
MCF7 [3] = test: Cytotoxicity against human MCF7 cells […] in aerobic condition assessed as survival at 100 uM by sulforhodamine assay; format: functional; conditions: read-out: Activity; method in brief: as §1
HT-29 [4] = test: Growth inhibition of HT29 cells by sulforhodamine assay; format: functional, cell-based; conditions: Homo sapiens
Method in brief: (§2)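 Cells grown in supplemented RPMI with 10% FBS at 37 °C, 5% CO2, 48 h, then exposed to increasing compound concentrations (1 mM stocks in 10% DMSO) for 24 h. Sulforhodamine B read-out after TCA fixation at A540. IC50 is the concentration halving absorbance relative to solvent control. Duplicates, at least two repetitions, means reported.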

[5] = Growth inhibition of HK2 cells by sulforhodamine assay; format: cell-based; conditions: Homo sapiens, HK-2
MCF7 [6] = test: Growth inhibition of MCF7 cells by sulforhodamine assay; format: functional, cell-based; conditions: Homo sapiens; method in brief: as §2
TK-10 [7] = test: Growth inhibition of TK10 cells by sulforhodamine assay; format: functional, cell-based; conditions: Homo sapiens; method in brief: as §2

pIC50 (HT-29 [4])	pIC50 (MCF7 [6])	SMILES	viability at 100 µM (HT-29 [1]) [%]	viability at 100 µM (TK-10 [2]) [%]	viability at 100 µM (MCF7 [3]) [%]	pIC50 [5]	pIC50 (TK-10 [7])
–	–	O=C(/C=C/c1ccccc1Br)c1ccc(OCc2ccccc2)cc1O	80	65	74	–	–
–	–	O=C(/C=C/c1ccccc1Br)c1ccccc1O	0	3	100	–	–
–	–	COc1ccc(C2CC(=O)c3ccccc3O2)cc1 (stereo not given)	100	36	2	–	–
–	–	CCCCCCCCCOc1ccc(/C=C/C(=O)c2ccccc2O)cc1	98	77	86	–	–
–	–	O=C1CC(c2ccc3c(c2)OCO3)Oc2ccccc21 (stereo not given)	100	100	100	–	–
–	–	O=C(/C=C/c1ccc(OCc2ccccc2)cc1)c1ccccc1O	59	64	56	–	–
–	–	Nc1ccc(/C=C/C(=O)c2ccccc2O)cc1	98	91	43	–	–
–	–	CCCCOc1ccc(/C=C/C(=O)c2ccc(OCCCC)cc2O)cc1	99	79	81	–	–
–	–	O=C(/C=C/c1ccccc1Br)c1ccccc1	26	2	32	–	–
–	–	COc1ccc(/C=C/C(=O)c2c(O)cc(OC)cc2OC)cc1 [FLAVOKAWAIN A]	–	71	60	–	–
4.35	–	O=C(/C=C/c1ccc(Cl)cc1)c1ccccc1O	25	3	41	–	–
–	–	O=C(/C=C/c1ccccc1[N+](=O)[O-])c1ccccc1O	100	100	100	–	–
–	–	COc1ccc(/C=C/C(=O)c2ccccc2O)cc1I	92	41	96	–	–
–	–	O=C(/C=C/c1ccc2c(c1)OCO2)c1ccccc1O	69	50	79	4.94	–
–	–	O=C1CC(c2ccc(OCc3ccccc3)cc2)Oc2ccccc21 (stereo not given)	69	78	76	–	–
–	–	CN(C)c1ccc(/C=C/C(=O)c2ccccc2O)cc1	65	76	87	–	–
–	–	COc1ccc(-c2cc(=O)c3ccccc3o2)cc1 [4'-METHOXYFLAVONE]	100	82	100	–	–
–	–	O=C(/C=C/c1ccc(OCc2ccccc2)cc1)c1ccc(OCc2ccccc2)cc1O	100	92	100	–	–
–	–	CC(=O)Nc1ccc(/C=C/C(=O)c2ccccc2O)cc1	87	89	79	–	–
4.27	4.05	COc1ccc(/C=C/C(=O)c2ccccc2)cc1 [4-METHOXY CHALCONE]	2	2	30	4.63	4.28
–	4.02	COc1ccc(/C=C/C(=O)c2ccccc2O)cc1OC	70	2	1	–	4.05
–	–	CSc1ccc(/C=C/C(=O)c2ccccc2O)cc1	76	91	75	–	–
–	–	O=C(/C=C/c1ccc([N+](=O)[O-])cc1)c1ccccc1O	94	34	43	–	–
–	–	O=C(/C=C/c1ccc(Cl)cc1)c1ccccc1 [4-CHLORO CHALCONE]	9	2	56	–	–
–	–	COc1cc(O)c(C(=O)/C=C/c2ccc(OC)c(OC)c2)c(OC)c1	–	100	89	–	–
–	–	COc1cc(O)c(C(=O)/C=C/c2ccccc2Br)c(OC)c1	87	53	82	–	–
–	–	O=C(/C=C/c1ccccc1)c1ccc(OCc2ccccc2)cc1O	99	72	74	–	–

pIC50 (HT-29 [4])	pIC50 (MCF7 [6])	SMILES	viability at 100 µM (HT-29 [1]) [%]	viability at 100 µM (TK-10 [2]) [%]	viability at 100 µM (MCF7 [3]) [%]	pIC50 [5]	pIC50 (TK-10 [7])
–	–	COc1ccc(OC)c(/C=C/C(=O)c2ccccc2O)c1	92	56	45	–	–
–	–	COc1ccc(/C=C/C(=O)c2ccccc2O)cc1OCc1ccccc1	100	100	100	–	–
–	–	CCCCCCOc1ccc(/C=C/C(=O)c2ccccc2O)cc1	97	62	76	–	–
–	–	COc1ccc(C2CC(=O)c3ccccc3O2)cc1OC (stereo not given)	68	69	81	–	–
–	–	O=C(/C=C/c1ccc(O)cc1)c1ccccc1O	9	5	3	–	–
–	–	COc1ccc(/C=C/C(=O)c2ccccc2O)cc1	97	4	10	4.63	4.17
–	–	O=C(/C=C/c1ccc(Br)cc1)c1ccccc1	28	90	44	–	–
–	–	O=C(/C=C/c1ccc(Br)cc1)c1ccccc1O	71	60	43	4.47	–
–	–	O=C(/C=C/c1ccco1)c1ccccc1O	40	48	60	–	–
–	–	O=C1CC(c2ccccc2)Oc2ccccc21 (stereo not given) [FLAVANONE]	69	79	54	–	–
–	–	O=C(CCc1ccc(OCc2ccccc2)cc1)c1ccccc1O	100	95	89	–	–
–	–	O=c1cc(-c2ccc(Cl)cc2)oc2ccccc12	100	74	100	–	–
–	–	O=C1CC(c2ccc(Br)cc2)Oc2ccccc21 (stereo not given)	61	16	26	–	–
–	–	O=c1cc(-c2ccccc2Br)oc2ccccc12	61	69	36	–	–
–	–	CC(=O)Nc1ccc(/C=C/C(=O)c2ccccc2)cc1	3	5	24	–	–
–	–	O=C(/C=C/C=C/c1ccccc1)c1ccccc1O	–	100	84	–	–
4.86	5.17	O=C(/C=C/c1ccccn1)c1ccccc1O	15	1	4	5.10	4.91
–	–	O=C1CC(c2ccccc2Br)Oc2ccccc21 (stereo not given)	44	54	12	–	–
4.07	4.11	O=C(/C=C/c1ccccc1)c1ccccc1O [2'-HYDROXYCHALCONE]	14	0	3	4.61	4.10
–	–	COc1cc(/C=C/C(=O)c2ccccc2O)ccc1OCc1ccccc1	100	90	97	–	–
–	–	O=c1cc(-c2ccccc2)oc2ccccc12 [FLAVONE]	90	87	57	–	–
–	–	O=c1cc(-c2ccc(Br)cc2)oc2ccccc12	100	94	73	4.32	–
4.15	4.20	O=C(/C=C/c1ccccc1)c1ccccc1 [CHALCONE]	5	2	19	4.52	4.38
–	–	O=C(/C=C/c1ccc(OCc2ccccc2)c(I)c1)c1ccccc1O	100	78	81	–	–
–	–	CSc1ccc(/C=C/C(=O)c2ccccc2)cc1	46	0	47	–	–
–	–	CSc1ccc(C(O)CC(=O)c2ccccc2O)cc1 (stereo not given)	100	100	90	–	–
